Drawing on the RNAGym collection of RNA variant scans (doi:10.1126/science.aae0568), this text covers yeast fitness for 83 variants.

Fewer inactive variants are shown than the library holds. A value given as a limit tells only on which side of the number the result lay.

B1: tRNA (parent)
chain: GUUCCGUUGGCGUAAUGGUAACGCGUCUCCCUCCUAAGGAGAAGACUGCGGGUUCGAGUCCCGUACGGAACG

The variants in this data set derive from B1. Nature of the data set: yeast fitness relative to wild type (ratio to wild type); higher = fitter; tRNA-Arg(CCU), competitive growth, 37 C, YPD. An outline of the steps:
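Variants of the tRNA-Arg(CCU) gene, chemically synthesised with a 3% per-site mutation rate at 69 sites, were placed at the native genomic locus in Saccharomyces cerevisiae. The pooled strains were competed in YPD at 37°C for 24 hours in six parallel replicates. Gene amplicons from the start population and from each end population were read by 100-nucleotide paired-end sequencing. Darwinian fitness relative to wild type came from changes in genotype frequencies; genotypes needed ≥ 100 starting reads, and estimates < 0.5 were set to 0.5.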
Regarding A15U C33A A37G U53C, the yeast fitness worked out at 0.668.
As for A15U C61G, the figure is 0.582; as for A15U C61A, 0.571; as for A15U C61U, 0.673.
The same measure for A15U C33G G52A A65G: at most 0.5.
The same measure for A15U C31U U35A A36C U53A: 0.625; for A15U C66G: 0.671.
As for A15U G25A G44C G67U, the yeast fitness was found to be 0.522.
The same measure for A15U G25C U59A: at most 0.5; for A15U U19A C24A: 0.641.
The same measure for A15U G38C C46U A69U A70G: at most 0.5.
The same measure for A15U C34G A37G A40C U64C: at most 0.5; for A15U G17C A37U: at most 0.5.
Turning to A15U C30G C34U, the yeast fitness was 0.71.
On to A15U G18A C27U U35C G41A C49U U53A, for which the yeast fitness was determined as 0.603.
The same measure for A15U C30U C62U: 0.572; for A15U C31U U35A A36C U53A G68C: at most 0.5; for A15U G52C G68A: at most 0.5.
The same measure for A15U G50C U54C: at most 0.5; for A15U G18A A57U: at most 0.5.
As for A15U G25C A57G, the figure is at most 0.5; as for A15U U16A C27G C55U C62U G67C, at most 0.5.
Take A15U C33G: the yeast fitness is 0.551.
The same measure for A15U G25C C49G U59G: at most 0.5; for A15U G25C C61G: at most 0.5.
The same measure for A15U C27A C62U A65C A69C: at most 0.5.
For the variant A15U C46U A65U G68C, the yeast fitness was at most 0.5.
As for A15U U19C G38C, the figure is 0.589; as for A15U C29U C46U, 0.667; as for A15U C31A C49G A65C, at most 0.5.
The same measure for A15U U19A A20G A40U A43U C60G C62U G68C: at most 0.5; for A15U G39C: 0.597.
With A15U G18C C29G U64A A69C, the yeast fitness was 0.598.
With A15U G25A G44C, the yeast fitness came out at 0.566.
A15U C33U A36G C62G A69C: the yeast fitness was at most 0.5.
Regarding A15U U16G G39A C60G A70G, the yeast fitness is at most 0.5.
The same measure for A15U G50A: 0.708.
The same measure for A15U G18C C29G: 0.571.
Take A15U G56U: the yeast fitness is 0.657.
As for A15U G56C, the figure is 0.549; as for A15U C60A, 0.512; as for A15U C33G C62G, 0.602.
The same measure for A15U G23A A40C A57G C61U A65C: 0.629; for A15U G39A A57G: at most 0.5; for A15U G44A: 0.65.
On to A15U G18A C27G G56C G68C, for which the yeast fitness is at most 0.5.
As for A15U G23C A40U G63C, the figure is at most 0.5; as for A15U C31A C49G, 0.576; as for A15U U26A, 0.666.
A15U C30G C34U C66U A70C: the yeast fitness amounted to 0.511.
The same measure for A15U G23C G41A C49A: at most 0.5; for A15U C31U G52A: 0.576; for A15U G18A A40C A43C C46G A69C: at most 0.5.
Take A15U C55G U64C A65C: the yeast fitness was at most 0.5.
The same measure for A15U G18A A37G G50A: at most 0.5; for A15U U19A A45C C55U A57U: 0.583; for A15U G38C G39A A43C U54C C60G A65C: at most 0.5.
The same measure for A15U C30U A40G C55U: 0.653; for A15U C31G U53A C55U A57C C60G G67C: 0.546; for A15U C27U U47C G68C: at most 0.5.
The same measure for A15U U16C A40U: at most 0.5; for A15U C49U G56A C61G: at most 0.5.
For A15U C27U G39A G48A, the yeast fitness is at most 0.5.
As for A15U G23C C33A C66U G68C, the figure is at most 0.5.
The same measure for A15U G18C A36G A37C G50A: at most 0.5; for A15U C29A G50C: at most 0.5.
As for A15U G25A G44C G52A, the figure is at most 0.5; as for A15U G68A, 0.62; as for A15U C33U U64G A70C, at most 0.5.
As for A15U C34G A37G A40C C62U A65U, the yeast fitness was at most 0.5.
As for A15U C66U A70U, the figure is 0.604; as for A15U G23C A37G, at most 0.5.
The same measure for A15U C31A A70G: at most 0.5.
For A15U C30G A36C C60A C61U, the yeast fitness was at most 0.5.
As for A15U G23A G68C, the figure is at most 0.5; as for A15U G50A C55G, 0.666; as for A15U G48C, 0.669.
The same measure for A15U G38C A43C: at most 0.5.
As to A15U C29A C49G A69U, the yeast fitness was at most 0.5.
For A15U C30G G50A, the yeast fitness was at most 0.5.
As for A15U G25C C61U G63C, the yeast fitness came to 0.545.
The same measure for A15U G38C G39A A43C: at most 0.5.
On to A15U G25C, for which the yeast fitness amounted to 0.583.
